For series [1], the target named is T1, Telomerase reverse transcriptase (Homo sapiens, UniProt O14746). The series is described as follows: Inhibition of telomerase in human H1299 cells at 1 to 20 uM by TRAP assay. It counts as cell-based. The method in brief:
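Modified TRAP assay using 2 µg total lysate from H1299 lung cancer cells as the telomerase source. Compounds were tested at 1, 5, 10 and 20 µM. Products were resolved on 10% polyacrylamide gels and stained with SYBR Green. A Taq-polymerase internal control was included, along with positive and negative controls.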

The nature of series [2]: Cytotoxicity against human H1299 cells at 100 uM after 48 hrs by MTT assay realtive to control. It is filed as functional. Particulars: NCI-H1299, 48 h. Summed up:
(§1)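 H1299 non-small-cell lung cells were kept in RPMI 1640 with 10% FBS and penicillin/streptomycin at 37 °C under 5% CO2. About 2 × 10^3 cells per well were pre-incubated for 24 h. Compound was added from freshly made DMSO solution diluted in complete medium and left for 48 h. MTT was then added for 4 h at 37 °C, followed by 20% SDS/50% DMF lysis buffer for 16 h at 37 °C, and absorbance read at 550 nm.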

Series [3] is described as follows: Cytotoxicity against human H1299 cells at 10 uM after 48 hrs by MTT assay realtive to control. It is filed as functional. Particulars: NCI-H1299, 48 h. Summed up: as §1
(Tetrazolium assays rely on reduction of a dye to a coloured formazan, in cell work by metabolically active cells.)

Series [4] in a line: Cytotoxicity against human TERT immortalized BJ1 cells at 100 uM after 48 hrs by MTT assay relative to control. It is filed as cell-based, BJ. Summed up: (§2)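 hTERT-immortalized BJ1 fibroblasts were grown in DMEM with 10% FCS, 1 mM pyruvate and 4 mM […]. Cells (about 2 × 10^3 per well) were seeded and held 24 h at 37 °C. Compounds were freshly dissolved in DMSO, diluted into medium and left on the cells 48 h. MTT was added for 4 h, then SDS/DMF lysis buffer for 16 h. Absorbance was read at 550 nm and expressed relative to untreated cells (100%).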

Series [5] can be described thus: Cytotoxicity against human TERT immortalized BJ1 cells at 10 uM after 48 hrs by MTT assay relative to control. It is filed as cell-based, BJ. The method in brief: as §2
The nature of series [6]: Cytotoxicity against human TERT immortalized BJ1 cells at 1 uM after 48 hrs by MTT assay relative to control. It counts as cell-based, BJ. Summed up:
as §2

Series [7] is described as follows: Cell viability of human H1299 cells at 1 uM after 48 hrs by MTT assay relative to control. Particulars: NCI-H1299, 48 h.
In series [8] the target is T1, Telomerase reverse transcriptase. The series is described as follows: Effect on human TERT expressed in BJ1 cells at 10 uM after 24 hrs by SEAP assay relative to control. Particulars: BJ.
Series [9] has the same target. The series is described as follows: Effect on human TERT expressed in H1299 cells at 1 uM after 24 hrs by SEAP assay relative to control.
For series [10] the target is unchanged. The series is described as follows: Effect on human TERT expressed in H1299 cells at 10 uM after 24 hrs by SEAP assay relative to control.
The target is the same in series [11]. The series is described as follows: Effect on human TERT expressed in H1299 cells at 100 uM after 24 hrs by SEAP assay relative to control.
Series [12] shares this target. The series is described as follows: Effect on human TERT expressed in BJ1 cells at 100 uM after 24 hrs by SEAP assay relative to control. Particulars: BJ.
Series [13] has the same target. The experiment in a line: Effect on human TERT expressed in BJ1 cells at 1 uM after 24 hrs by SEAP assay realtive to control. Particulars: BJ.

Activity calls are given as the source filed them. The calls are words filed in the database; no cut-off is given here.

T1 sequence (O14746 whole entry): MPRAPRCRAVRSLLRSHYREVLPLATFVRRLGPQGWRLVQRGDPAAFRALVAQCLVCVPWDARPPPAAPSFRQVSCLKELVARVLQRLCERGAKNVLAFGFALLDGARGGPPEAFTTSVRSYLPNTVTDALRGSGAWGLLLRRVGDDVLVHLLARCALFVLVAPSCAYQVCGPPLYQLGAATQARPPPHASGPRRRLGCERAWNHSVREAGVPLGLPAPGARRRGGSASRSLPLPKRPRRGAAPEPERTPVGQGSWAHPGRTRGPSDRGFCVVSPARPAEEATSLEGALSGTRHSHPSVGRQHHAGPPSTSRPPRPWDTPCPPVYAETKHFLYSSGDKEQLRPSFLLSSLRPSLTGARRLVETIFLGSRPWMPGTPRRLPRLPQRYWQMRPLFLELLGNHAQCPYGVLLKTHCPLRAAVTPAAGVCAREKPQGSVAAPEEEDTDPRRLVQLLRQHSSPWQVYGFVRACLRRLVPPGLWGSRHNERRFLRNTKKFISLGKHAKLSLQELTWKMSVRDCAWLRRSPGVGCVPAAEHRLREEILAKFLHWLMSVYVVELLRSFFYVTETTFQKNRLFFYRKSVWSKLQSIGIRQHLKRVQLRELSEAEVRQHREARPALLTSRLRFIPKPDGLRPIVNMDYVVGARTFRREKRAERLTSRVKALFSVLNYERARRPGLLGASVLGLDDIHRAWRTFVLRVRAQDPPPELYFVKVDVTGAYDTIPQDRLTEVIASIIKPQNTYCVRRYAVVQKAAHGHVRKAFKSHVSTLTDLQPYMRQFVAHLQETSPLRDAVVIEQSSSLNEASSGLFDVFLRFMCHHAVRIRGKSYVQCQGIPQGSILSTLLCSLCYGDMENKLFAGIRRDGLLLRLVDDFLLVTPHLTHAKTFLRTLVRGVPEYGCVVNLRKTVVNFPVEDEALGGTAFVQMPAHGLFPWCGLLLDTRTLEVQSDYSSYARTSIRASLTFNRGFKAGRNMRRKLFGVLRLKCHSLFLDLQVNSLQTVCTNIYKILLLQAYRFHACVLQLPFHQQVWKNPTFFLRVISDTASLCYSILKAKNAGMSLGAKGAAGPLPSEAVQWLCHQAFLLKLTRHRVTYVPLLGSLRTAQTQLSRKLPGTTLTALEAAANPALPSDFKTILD

For `CCCNCCC(=O)Nc1ccc2c(c1)C(=O)c1cc(NC(=O)CCNCCC)ccc1C2=O`, in series [1], the result was Active. Moreover, the viability at 100 µM in series [2] worked out at 13%. Further, in [3], the viability at 10 µM is 50%. Besides, the viability at 48 h, 100 µM in series [4] came out at 38%. For the same molecule, in [5], the viability at 48 h, 10 µM amounted to 65%. Also, the viability at 48 h, 1 µM in series [6] stood at 75%. Further, the cell viability at 1 µM in series [7] was found to be 80%. The residual activity was 133% in series [8], 52% in [9], 22% in series [10] and 13% in series [11].

Consider `CCNCCC(=O)Nc1ccc2c(c1)C(=O)c1cc(NC(=O)CCNCC)ccc1C2=O`, for which, in series [1], the result was Active. For the same molecule, in series [2], the viability at 100 µM turned out to be 34%. Further, in series [3], the viability at 10 µM amounted to 59%. Also, the viability at 48 h, 100 µM in series [4] was found to be 42%. The viability at 48 h, 10 µM in series [5] was 73%. Further, in series [6], the viability at 48 h, 1 µM came out at 82%. The cell viability at 1 µM in series [7] was 86%. In addition, the residual activity worked out at 68% in series [9], 97% in [12], 33% in series [10] and 22% in [11].

Take `CC(C)CNCC(=O)Nc1ccc2c(c1)C(=O)c1cc(NC(=O)CNCC(C)C)ccc1C2=O`: the viability at 100 µM in [2] is 11%. Also, the viability at 10 µM in series [3] was determined as 39%. Also, the viability at 48 h, 100 µM in series [4] worked out at 39%. Besides, the viability at 48 h, 10 µM in [5] was determined as 37%. In addition, the viability at 48 h, 1 µM in series [6] was 107%. For the same molecule, the cell viability at 1 µM in series [7] is 108%. Further, the residual activity in [13] was determined as 83%; in [8] it was 44%; in series [9], 73%; in [12], 40%; in [10], 38%; in series [11], 26%.

Regarding `O=C(CN1CCCCC1)Nc1ccc2c(c1)C(=O)c1cc(NC(=O)CN3CCCCC3)ccc1C2=O`, in series [2], the viability at 100 µM is 35%. The viability at 10 µM in series [3] amounted to 37%. Moreover, in [4], the viability at 48 h, 100 µM was 22%. Also, in series [5], the viability at 48 h, 10 µM was 78%. In series [6], the viability at 48 h, 1 µM was 89%. For the same molecule, the cell viability at 1 µM in series [7] turned out to be 50%. The residual activity in series [13] was found to be 118%; in series [8], 121%; in [9] it was 74%; in [12], 103%; in series [10], 69%; in [11], 63%.

Consider `O=C1c2ccc(NC(=O)C3CCCC3)cc2C(=O)c2cc(NC(=O)C3CCCC3)ccc21`, for which the viability at 100 µM in series [2] amounted to 42%. For the same molecule, in series [3], the viability at 10 µM came to 77%. Besides, the viability at 48 h, 100 µM in series [4] was found to be 58%. In [5], the viability at 48 h, 10 µM was found to be 68%. For the same molecule, the viability at 48 h, 1 µM in [6] was found to be 77%. Further, in [7], the cell viability at 1 µM was found to be 91%. Moreover, the residual activity in series [13] amounted to 137%; in series [8], 130%; in [9], 83%; in series [12] it was 108%; in series [10], 87%; in series [11] it was 85%.

Consider `CCC(=O)Nc1ccc2c(c1)C(=O)c1cc(NC(=O)CC)ccc1C2=O`, for which the viability at 100 µM in [2] worked out at 35%. Besides, the viability at 10 µM in [3] turned out to be 38%. The viability at 48 h, 100 µM in [4] came to 48%. The viability at 48 h, 10 µM in [5] amounted to 57%. For the same molecule, the viability at 48 h, 1 µM in [6] is 77%. Moreover, the cell viability at 1 µM in series [7] was determined as 70%. For the same molecule, the residual activity came to 78% in series [13]; 64% in [8]; 90% in [9]; 51% in series [12]; 95% in series [10]; 85% in series [11].

As for `CC(C)NCC(=O)Nc1ccc2c(c1)C(=O)c1cc(NC(=O)CNC(C)C)ccc1C2=O`, in series [2], the viability at 100 µM stood at 6%. In series [3], the viability at 10 µM was 26%. Also, the viability at 48 h, 100 µM in [4] is 39%. For the same molecule, in series [5], the viability at 48 h, 10 µM stood at 41%. Moreover, in series [6], the viability at 48 h, 1 µM amounted to 89%. Further, the cell viability at 1 µM in series [7] came out at 78%. The residual activity stood at 79% in series [13]; 55% in series [8]; 73% in series [9]; 45% in series [12]; 28% in [10]; 21% in series [11].

In the case of `CN(C)CCC(=O)Nc1ccc2c(c1)C(=O)c1cc(NC(=O)CCN(C)C)ccc1C2=O`, the result in series [1] was Active. Besides, in [2], the viability at 100 µM is 1%. The viability at 10 µM in series [3] came to 53%. Moreover, the viability at 48 h, 100 µM in [4] amounted to 22%. Besides, the viability at 48 h, 10 µM in [5] came out at 30%. The viability at 48 h, 1 µM in series [6] amounted to 94%. For the same molecule, in [7], the cell viability at 1 µM came out at 1%. Moreover, the residual activity in series [13] came to 86%; in series [8], 61%; in [9], 5%; in [12], 38%; in series [10], 13%; in series [11], 1%.

With `CN1CCN(CC(=O)Nc2ccc3c(c2)C(=O)c2cc(NC(=O)CN4CCN(C)CC4)ccc2C3=O)CC1`, in [2], the viability at 100 µM was 37%. Besides, the viability at 10 µM in series [3] was 71%. The viability at 48 h, 100 µM in [4] came out at 47%. In [5], the viability at 48 h, 10 µM stood at 69%. The viability at 48 h, 1 µM in series [6] worked out at 86%. In addition, in series [7], the cell viability at 1 µM was 90%. The residual activity in series [13] worked out at 61%; in [8], 68%; in [9], 76%; in [12] it was 97%; in [10], 50%; in series [11], 23%.

On to `O=C1c2ccc([N+](=O)[O-])cc2C(=O)c2cc([N+](=O)[O-])ccc21`, for which the viability at 100 µM in series [2] stood at 69%. Further, in series [3], the viability at 10 µM is 95%. The viability at 48 h, 100 µM in [4] was 86%. In addition, in series [5], the viability at 48 h, 10 µM was 91%. Also, the viability at 48 h, 1 µM in series [6] stood at 91%. In addition, the cell viability at 1 µM in series [7] turned out to be 97%. Besides, the residual activity in [13] is 55%; in series [8], 60%; in series [9], 87%; in series [12] it was 65%; in series [10] it was 85%; in series [11], 62%.

On to `CCCCNCCC(=O)Nc1ccc2c(c1)C(=O)c1cc(NC(=O)CCNCCCC)ccc1C2=O`, for which the viability at 100 µM in series [2] was found to be 14%. Besides, in series [3], the viability at 10 µM turned out to be 52%. Also, the viability at 48 h, 100 µM in series [4] was 40%. In addition, in [5], the viability at 48 h, 10 µM is 70%. Moreover, the viability at 48 h, 1 µM in series [6] was 80%. For the same molecule, in series [7], the cell viability at 1 µM came to 82%. In addition, the residual activity in series [13] was 88%; in series [8], 95%; in series [9] it was 56%; in series [12], 111%; in series [10] it was 33%; in [11], 22%.

In the case of `O=C(CCN1CCNCC1)Nc1ccc2c(c1)C(=O)c1cc(NC(=O)CCN3CCNCC3)ccc1C2=O`, the outcome in series [1] was Active. Besides, the viability at 100 µM in series [2] stood at 102%. Also, the viability at 10 µM in series [3] was determined as 94%. The viability at 48 h, 100 µM in [4] came out at 88%. In addition, the viability at 48 h, 10 µM in [5] is 100%. The viability at 48 h, 1 µM in [6] turned out to be 96%. The cell viability at 1 µM in series [7] worked out at 97%. In addition, the residual activity in series [8] was found to be 118%; in series [9] it was 75%; in [12], 131%; in series [10], 71%; in [11], 71%.

In the case of `CCNCC(=O)Nc1ccc2c(c1)C(=O)c1cc(NC(=O)CNCC)ccc1C2=O`, the viability at 100 µM in series [2] turned out to be 3%. The viability at 10 µM in [3] turned out to be 24%. Also, the viability at 48 h, 100 µM in series [4] is 37%. For the same molecule, the viability at 48 h, 10 µM in [5] turned out to be 56%. In [6], the viability at 48 h, 1 µM stood at 72%. Also, in series [7], the cell viability at 1 µM was determined as 52%. The residual activity came out at 90% in series [13]; 41% in series [8]; 60% in series [9]; 17% in series [12]; 35% in series [10]; 34% in [11].

Usually viability stands for a read-out of living cells in per cent, often relative to untreated cells. What is called cell viability is a read-out of living cells in per cent, often relative to untreated cells. As a reminder, the residual activity is the signal under treatment as a percentage of the control signal.

The values are drawn from ChEMBL document CHEMBL1155063 (Bioorg Med Chem, 2008).
